Assay results: ChEMBL document CHEMBL5705899 (Biochem J, 2014)
Activity calls are given as the source filed them. The calls are words filed in the database; no cut-off is given here.

Tests used:
[1] = target: Protein kinase C alpha type (Homo sapiens) (UniProt P17252); test: Inhibition of recombinant human N-terminal GST-tagged PKCA (2 to 351 residues) expressed in Escherichia coli assessed as remaining activity at 1 uM using kKemptide as substrate incubated for 30 mins in presence of [gamma-33P]ATP by filter binding method relative to control
[2] = target: Dual specificity tyrosine-phosphorylation-regulated kinase 3 (Homo sapiens) (UniProt O43781); test: Inhibition of recombinant human N-terminal GST-tagged DYRK3 (1 to 588 residues) expressed in Escherichia coli assessed as remaining activity at 1 uM using KKISGRLSPIMTEQ as substrate incubated for 30 mins in presence of [gamma-33P]ATP by filter binding method relative to control
[3] = target: AMPK alpha1/beta2/gamma1 (Homo sapiens) (UniProt O43741+P54619+Q13131); test: Inhibition of recombinant N-terminal His6-tagged human AMPKalpha1 (11 to 559 residues)/AMPKbeta2 (1 to 272 residues)/AMPKgamma1 (1 to 331 residues) expressed in baculovirus infected Sf21 cells assessed as remaining activity at 1 uM using SAMS as substrate incubated for 30 mins in presence of [gamma-33P]ATP relative to control
[4] = target: Aurora kinase B (Homo sapiens) (UniProt Q96GD4); test: Inhibition of recombinant human N-terminal His6-tagged Aurora B (1 to 344 residues) expressed in Escherichia coli assessed as remaining activity at 1 uM using LRRLSLGLRRLSLGLRRLSLGLRRLSLG as substrate incubated for 30 mins in presence of [gamma-33P]ATP by filter binding method relative to control
[5] = target: Tyrosine-protein kinase Fes/Fps (Homo sapiens) (UniProt P07332); test: Inhibition of human FES at 1 uM using polyEY as substrate in presence of 33P-ATP by ProQinase assay
[6] = target: Tyrosine-protein kinase Blk (Homo sapiens) (UniProt P51451); test: Inhibition of human BLK at 1 uM using polyEY as substrate in presence of 33P-ATP by ProQinase assay
[7] = target: Ephrin type-A receptor 1 (Homo sapiens) (UniProt P21709); test: Inhibition of human EPHA1 at 1 uM using polyEY as substrate in presence of 33P-ATP by ProQinase assay
[8] = target: Tyrosine-protein kinase CSK (Homo sapiens) (UniProt P41240); test: Inhibition of human CSK at 1 uM using polyEY as substrate in presence of 33P-ATP by ProQinase assay
[9] = target: Serine/threonine-protein kinase Chk1 (Homo sapiens) (UniProt O14757); test: Inhibition of human CHK1 at 1 uM using RBER-CHKtide as substrate in presence of 33P-ATP by ProQinase assay
[10] = target: Activated CDC42 kinase 1 (Homo sapiens) (UniProt Q07912); test: Inhibition of human ACK1 at 1 uM using polyEy as substrate in presence of 33P-ATP by ProQinase assay
[11] = target: Tyrosine-protein kinase Fgr (Homo sapiens) (UniProt P09769); test: Inhibition of human FGR at 1 uM using polyEY as substrate in presence of 33P-ATP by ProQinase assay
[12] = target: Calcium/calmodulin-dependent protein kinase kinase 2 (Homo sapiens) (UniProt Q96RR4); test: Inhibition of human CAMKK2 at 1 uM using RBER-GSK3 as substrate in presence of 33P-ATP by ProQinase assay
[13] = target: Mitogen-activated protein kinase 8 (Homo sapiens) (UniProt P45983); test: Inhibition of human JNK1 at 1 uM using ATF2 as substrate in presence of 33P-ATP by ProQinase assay
[14] = target: Mitogen-activated protein kinase kinase kinase 1 (Homo sapiens) (UniProt Q13233); test: Inhibition of human MAP3K1 at 1 uM using bio-4xCHKT as substrate in presence of 33P-ATP by ProQinase assay
[15] = target: Serine/threonine-protein kinase Nek6 (Homo sapiens) (UniProt Q9HC98); test: Inhibition of human NEK6 at 1 uM using RBER-GSK3 as substrate in presence of 33P-ATP by ProQinase assay
[16] = target: Aurora kinase A (Homo sapiens) (UniProt O14965); test: Inhibition of human AuroraA at 1 uM using bio-4xCHKT as substrate in presence of 33P-ATP by ProQinase assay
[17] = target: Discoidin domain-containing receptor 2 (Homo sapiens) (UniProt Q16832); test: Inhibition of human DDR2 at 1 uM using poly(Ala,Glu,Lys,Tyr) as substrate in presence of 33P-ATP by ProQinase assay
[18] = target: Casein kinase II subunit alpha (Homo sapiens) (UniProt P68400); test: Inhibition of human CK2alpha1 at 1 uM using casein as substrate in presence of 33P-ATP by ProQinase assay
[19] = target: Myosin light chain kinase 2, skeletal/cardiac muscle (Homo sapiens) (UniProt Q9H1R3); test: Inhibition of human MYLK2 at 1 uM using RB-S6P as substrate in presence of 33P-ATP by ProQinase assay
[20] = target: Serine/threonine-protein kinase TBK1 (Homo sapiens) (UniProt Q9UHD2); test: Inhibition of human TBK1 at 1 uM using casein as substrate in presence of 33P-ATP by ProQinase assay
[21] = target: Serine/threonine-protein kinase Sgk1 (Homo sapiens) (UniProt O00141); test: Inhibition of human SGK1 at 1 uM using RBER-GSK3 as substrate in presence of 33P-ATP by ProQinase assay
[22] = target: Serine/threonine-protein kinase PAK 6 (Homo sapiens) (UniProt Q9NQU5); test: Inhibition of human PAK6 at 1 uM using bio-4xCHKT as substrate in presence of 33P-ATP by ProQinase assay
[23] = target: Phosphatidylinositol 4,5-bisphosphate 3-kinase catalytic subunit delta isoform (Homo sapiens, UniProt O00329); test: Inhibition of PI3Kdelta (unknown origin) using PtdIns(4,5)P2 as substrate preincubated for 20 mins followed by substrate addition and measured after 80 mins by Kinase-Glo assay
[24] = target: Phosphatidylinositol 4-kinase alpha (Homo sapiens, UniProt P42356); test: Inhibition of PI4Kalpha (unknown origin) using D-myo-PtdIns as substrate incubated for 45 mins by ADP-Glo assay
Summary of the method: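 PI4Kα: 1 nM enzyme, 72 μM ATP, 25 μM PtdIns. PI4Kβ: 2 nM enzyme, 220 μM ATP, 50 μM PtdIns. Reactions ran 45 min at ambient temperature; ADP-Glo reagent was added for 40 min, then detection reagent for 30 min, then luminescence was read.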

Chain of Tyrosine-protein kinase CSK (Homo sapiens) (P41240 2-450 limits assumed): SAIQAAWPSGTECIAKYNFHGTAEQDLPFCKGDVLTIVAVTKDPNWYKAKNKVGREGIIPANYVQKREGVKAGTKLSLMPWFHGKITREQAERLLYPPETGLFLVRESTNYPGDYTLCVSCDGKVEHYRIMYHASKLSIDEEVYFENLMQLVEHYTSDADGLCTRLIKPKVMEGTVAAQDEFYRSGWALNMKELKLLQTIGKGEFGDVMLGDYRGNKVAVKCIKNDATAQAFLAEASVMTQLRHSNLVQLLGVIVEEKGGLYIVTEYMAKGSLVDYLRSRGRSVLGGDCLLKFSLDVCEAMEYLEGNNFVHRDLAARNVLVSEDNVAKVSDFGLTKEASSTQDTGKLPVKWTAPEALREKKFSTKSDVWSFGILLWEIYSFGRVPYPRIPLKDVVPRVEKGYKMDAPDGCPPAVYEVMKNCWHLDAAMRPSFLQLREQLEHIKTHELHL
Chain of Casein kinase II subunit alpha (Homo sapiens) (P68400 whole entry, looked up): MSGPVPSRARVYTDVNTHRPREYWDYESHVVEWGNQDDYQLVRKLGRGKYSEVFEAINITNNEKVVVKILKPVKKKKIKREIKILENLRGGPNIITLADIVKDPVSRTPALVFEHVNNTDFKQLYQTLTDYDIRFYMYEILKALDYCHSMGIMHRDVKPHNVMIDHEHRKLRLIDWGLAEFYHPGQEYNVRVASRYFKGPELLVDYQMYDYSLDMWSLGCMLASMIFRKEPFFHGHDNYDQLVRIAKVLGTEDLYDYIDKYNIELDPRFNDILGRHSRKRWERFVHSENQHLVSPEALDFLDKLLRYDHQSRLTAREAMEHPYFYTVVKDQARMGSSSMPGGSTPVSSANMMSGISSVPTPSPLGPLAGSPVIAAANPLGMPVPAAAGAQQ
Chain of Mitogen-activated protein kinase 8 (Homo sapiens) (P45983 whole entry): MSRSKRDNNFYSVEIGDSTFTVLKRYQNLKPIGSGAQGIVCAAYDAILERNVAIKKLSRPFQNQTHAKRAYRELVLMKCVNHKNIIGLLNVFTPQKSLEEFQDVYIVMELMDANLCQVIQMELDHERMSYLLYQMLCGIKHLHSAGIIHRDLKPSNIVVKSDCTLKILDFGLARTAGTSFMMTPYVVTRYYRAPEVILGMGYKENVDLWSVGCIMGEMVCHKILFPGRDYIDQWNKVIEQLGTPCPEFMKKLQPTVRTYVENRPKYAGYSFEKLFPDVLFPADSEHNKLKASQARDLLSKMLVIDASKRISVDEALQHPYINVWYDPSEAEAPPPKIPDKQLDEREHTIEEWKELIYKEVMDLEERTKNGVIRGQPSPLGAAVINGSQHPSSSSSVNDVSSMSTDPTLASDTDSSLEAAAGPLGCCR
Chain of Serine/threonine-protein kinase Sgk1 (Homo sapiens) (O00141 whole entry): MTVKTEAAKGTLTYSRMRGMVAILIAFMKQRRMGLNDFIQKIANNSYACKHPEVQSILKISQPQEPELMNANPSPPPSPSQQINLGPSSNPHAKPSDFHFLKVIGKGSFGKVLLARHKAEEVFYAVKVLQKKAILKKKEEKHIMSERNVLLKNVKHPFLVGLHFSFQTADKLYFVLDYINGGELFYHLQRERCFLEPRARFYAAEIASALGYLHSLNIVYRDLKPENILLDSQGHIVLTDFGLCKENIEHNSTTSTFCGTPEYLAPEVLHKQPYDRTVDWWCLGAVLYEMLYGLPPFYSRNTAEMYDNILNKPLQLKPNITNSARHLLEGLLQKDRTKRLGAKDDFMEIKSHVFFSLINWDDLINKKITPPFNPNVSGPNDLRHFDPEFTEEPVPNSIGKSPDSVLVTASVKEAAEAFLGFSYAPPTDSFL
Chain of Aurora kinase A (Homo sapiens) (O14965 whole entry, the tested form may be a part): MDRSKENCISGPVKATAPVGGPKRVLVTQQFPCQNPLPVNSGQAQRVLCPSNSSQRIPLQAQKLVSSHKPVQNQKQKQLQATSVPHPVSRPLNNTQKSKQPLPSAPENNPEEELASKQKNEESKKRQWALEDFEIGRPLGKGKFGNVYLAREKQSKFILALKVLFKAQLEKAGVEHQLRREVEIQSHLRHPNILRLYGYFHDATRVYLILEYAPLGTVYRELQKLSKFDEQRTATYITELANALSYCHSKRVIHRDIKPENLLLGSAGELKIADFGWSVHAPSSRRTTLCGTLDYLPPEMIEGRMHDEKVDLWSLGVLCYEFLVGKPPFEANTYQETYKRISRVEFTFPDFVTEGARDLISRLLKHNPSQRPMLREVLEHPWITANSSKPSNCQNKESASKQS
Chain of Myosin light chain kinase 2, skeletal/cardiac muscle (Homo sapiens) (Q9H1R3 whole entry): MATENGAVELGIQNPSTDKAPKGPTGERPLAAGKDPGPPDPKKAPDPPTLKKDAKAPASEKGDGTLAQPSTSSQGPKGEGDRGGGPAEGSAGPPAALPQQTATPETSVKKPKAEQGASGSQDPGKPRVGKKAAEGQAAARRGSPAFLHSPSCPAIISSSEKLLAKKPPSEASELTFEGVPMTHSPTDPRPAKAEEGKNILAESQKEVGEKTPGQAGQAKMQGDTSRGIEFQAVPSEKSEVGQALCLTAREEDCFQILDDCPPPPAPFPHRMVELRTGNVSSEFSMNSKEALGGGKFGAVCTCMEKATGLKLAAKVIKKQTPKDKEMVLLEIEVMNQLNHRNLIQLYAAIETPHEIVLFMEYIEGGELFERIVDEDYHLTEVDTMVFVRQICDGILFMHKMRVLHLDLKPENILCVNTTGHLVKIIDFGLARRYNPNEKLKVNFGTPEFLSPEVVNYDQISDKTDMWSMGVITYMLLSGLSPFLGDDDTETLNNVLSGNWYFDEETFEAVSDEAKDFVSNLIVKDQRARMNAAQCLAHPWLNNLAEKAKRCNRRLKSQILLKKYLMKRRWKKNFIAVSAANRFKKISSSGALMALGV
Chain of AMPK alpha1/beta2/gamma1 (Homo sapiens) (O43741 whole entry, looked up, the tested form may be a part): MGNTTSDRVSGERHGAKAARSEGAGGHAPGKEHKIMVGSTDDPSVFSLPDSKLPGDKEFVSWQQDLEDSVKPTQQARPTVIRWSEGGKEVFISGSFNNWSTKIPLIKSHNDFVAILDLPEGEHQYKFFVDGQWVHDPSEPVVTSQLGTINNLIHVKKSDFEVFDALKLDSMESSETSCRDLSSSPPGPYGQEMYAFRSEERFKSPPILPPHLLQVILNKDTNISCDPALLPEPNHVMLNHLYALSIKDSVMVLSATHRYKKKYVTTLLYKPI
Chain of AMPK alpha1/beta2/gamma1 (Homo sapiens) (P54619 whole entry, looked up, the tested form may be a part): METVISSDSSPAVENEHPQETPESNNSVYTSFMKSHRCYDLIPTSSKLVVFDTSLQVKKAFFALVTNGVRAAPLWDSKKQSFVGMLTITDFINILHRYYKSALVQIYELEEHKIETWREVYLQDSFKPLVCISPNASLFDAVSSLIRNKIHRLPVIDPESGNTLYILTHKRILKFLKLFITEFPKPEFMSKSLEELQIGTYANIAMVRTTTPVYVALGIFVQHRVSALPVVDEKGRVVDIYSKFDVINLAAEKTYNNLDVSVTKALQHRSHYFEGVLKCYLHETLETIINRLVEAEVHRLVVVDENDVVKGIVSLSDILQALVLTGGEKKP
Chain of AMPK alpha1/beta2/gamma1 (Homo sapiens) (Q13131 whole entry, looked up, the tested form may be a part): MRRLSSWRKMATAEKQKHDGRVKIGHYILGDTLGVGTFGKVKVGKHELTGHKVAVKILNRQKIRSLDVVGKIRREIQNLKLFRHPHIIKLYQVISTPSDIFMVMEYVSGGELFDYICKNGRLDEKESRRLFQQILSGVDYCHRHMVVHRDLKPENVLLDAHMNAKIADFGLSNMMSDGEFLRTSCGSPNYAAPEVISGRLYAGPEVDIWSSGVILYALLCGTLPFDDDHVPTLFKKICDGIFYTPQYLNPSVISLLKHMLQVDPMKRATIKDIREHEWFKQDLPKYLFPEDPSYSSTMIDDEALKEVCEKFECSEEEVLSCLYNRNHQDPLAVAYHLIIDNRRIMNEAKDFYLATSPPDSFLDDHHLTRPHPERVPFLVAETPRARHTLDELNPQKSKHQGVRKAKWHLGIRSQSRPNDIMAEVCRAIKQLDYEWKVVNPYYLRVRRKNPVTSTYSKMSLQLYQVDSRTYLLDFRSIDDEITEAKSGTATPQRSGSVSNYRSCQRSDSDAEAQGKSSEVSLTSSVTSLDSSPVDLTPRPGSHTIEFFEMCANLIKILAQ
Chain of Activated CDC42 kinase 1 (Homo sapiens) (Q07912 whole entry, looked up): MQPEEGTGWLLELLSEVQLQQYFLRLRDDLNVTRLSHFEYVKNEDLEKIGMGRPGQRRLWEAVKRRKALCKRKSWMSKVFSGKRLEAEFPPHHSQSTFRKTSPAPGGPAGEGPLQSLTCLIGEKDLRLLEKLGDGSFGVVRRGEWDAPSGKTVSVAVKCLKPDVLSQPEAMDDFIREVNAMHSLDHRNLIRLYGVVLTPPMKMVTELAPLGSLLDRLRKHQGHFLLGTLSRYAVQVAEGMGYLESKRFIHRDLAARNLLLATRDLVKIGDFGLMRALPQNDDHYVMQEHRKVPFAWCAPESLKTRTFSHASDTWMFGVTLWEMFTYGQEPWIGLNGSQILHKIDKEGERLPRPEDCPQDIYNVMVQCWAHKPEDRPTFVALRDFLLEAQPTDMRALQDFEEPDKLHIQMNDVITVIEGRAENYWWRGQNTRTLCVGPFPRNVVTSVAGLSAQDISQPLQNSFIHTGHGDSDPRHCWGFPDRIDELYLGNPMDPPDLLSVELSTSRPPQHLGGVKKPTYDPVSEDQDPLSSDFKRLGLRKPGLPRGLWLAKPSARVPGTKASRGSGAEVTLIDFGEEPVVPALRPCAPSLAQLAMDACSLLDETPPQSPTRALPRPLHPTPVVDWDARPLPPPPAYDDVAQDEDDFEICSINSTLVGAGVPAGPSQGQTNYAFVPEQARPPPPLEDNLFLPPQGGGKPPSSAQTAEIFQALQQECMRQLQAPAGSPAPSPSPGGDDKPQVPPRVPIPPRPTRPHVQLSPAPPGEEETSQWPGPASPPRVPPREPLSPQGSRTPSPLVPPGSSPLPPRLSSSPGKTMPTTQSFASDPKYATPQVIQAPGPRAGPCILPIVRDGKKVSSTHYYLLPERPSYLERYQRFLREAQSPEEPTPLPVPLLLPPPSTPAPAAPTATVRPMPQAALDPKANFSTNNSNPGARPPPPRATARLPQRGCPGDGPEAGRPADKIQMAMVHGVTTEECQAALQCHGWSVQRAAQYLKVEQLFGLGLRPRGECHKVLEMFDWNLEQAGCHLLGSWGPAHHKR

Compound: CC(C)(O)CNc1ncc(-c2ccnc(Nc3ccnc(Cl)c3)n2)c(CC2CC2)n1
- Activity [1]: 112%
- Activity [2]: 112%
- Activity [3]: 96%
- Activity [4]: 83%
- inhibition [5]: inactive
- inhibition [6]: inactive
- inhibition [7]: inactive
- inhibition [8]: inactive
- inhibition [9]: inactive
- inhibition [10]: inactive
- inhibition [11]: inactive
- inhibition [12]: inactive
- inhibition [13]: inactive
- inhibition [14]: inactive
- inhibition [15]: inactive
- inhibition [16]: inactive
- inhibition [17]: inactive
- inhibition [18]: inactive
- inhibition [19]: inactive
- inhibition [20]: inactive
- inhibition [21]: inactive
- inhibition [22]: inactive
- IC50 [23]: 1900 nM
- IC50 [24]: 4070 nM
